Measurements taken from ChEMBL document CHEMBL2380302, “Synthesis of 3-O-propargylated betulinic acid and its 1,2,3-triazoles as potential apoptotic agents” (Eur J Med Chem, 2013).
Calls of active or inactive are those of the source. The rule behind the calls is not given here.

What was measured:
THP-1 [1] = experiment: Inhibition of cell invasion in human THP1 cells at 1 to 30 uM after 24 hrs by wound-healing assay; assay type: functional, cell-based
Summary of the method: (§1)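 THP-1 monolayers (3×10⁵ cells/mL/well) were scratched with a pipette tip and washed three times with PBS. Test samples were added for 24 h, then fresh medium was added until the control wound healed. Wounds were imaged with a 10× objective at 0 h and 24 h. Migration was quantified as the distance between wound edges.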

THP-1 [2] = experiment: Inhibition of cell migration in human THP1 cells at 1 to 30 uM after 24 hrs by wound-healing assay; assay type: functional, cell-based; summary of the method: as §1
HL-60 [3] = experiment: Induction of apoptosis in human HL60 cells assessed as DNA ladder formation at 20 to 30 uM after 24 hrs by DNA agarose gel electrophoresis; assay type: functional, cell-based
Summary of the method: (§2)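 DNA fragmentation assay in HL-60 cells (2 × 10⁶ cells/well) or CV-1 cells, treated for 24 h. Cells were lysed in Tris–HCl pH 8.0/NaCl/EDTA/Triton X-100 with proteinase K (200 µg/mL) at 50 °C for 1 h, then DNase-free RNase for 90 min. DNA was phenol:chloroform extracted and ethanol precipitated. Gels were 1% agarose in TAE at 80 V for 1.5 h. Camptothecin (5 µM, 6 h) served as positive control in HL-60.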

HL-60 [4] = experiment: Induction of apoptosis in human HL60 cells assessed as DNA ladder formation after 24 hrs by DNA agarose gel electrophoresis; assay type: functional; summary of the method: as §2
CV-1 = experiment: Induction of apoptosis in african green monkey CV1 cells assessed as DNA ladder formation at 10 to 60 uM after 24 hrs by DNA agarose gel electrophoresis; assay type: cell-based; settings: chlorocebus aethiops, cv-1, 24 h; summary of the method: as §2
HL-60 [5] = experiment: Induction of apoptosis in human HL60 cells assessed as change in mitochondrial membrane potential after 24 hrs using rhodamine-123 staining by fluorescence based confocal microscopy analysis; assay type: functional, cell-based
Summary of the method: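 HL-60 cells (6 × 10⁴/mL/well) were treated for 24 h. Rhodamine-123 (1 µM) was added in serum-free medium 30 min before the end, in the dark. Cells were then washed and resuspended in PBS. Fluorescence loss was viewed by confocal microscopy with 488 nm laser excitation. Each experiment was done twice.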

THP-1 [6] = experiment: Inhibition of colony formation in human THP1 cells using crystal violet staining after 24 hrs by clonogenic assay; assay type: functional, cell-based
Summary of the method: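 THP-1 cells from log-phase culture were plated at clonogenic dilution. After 24 h they were treated for 24 h, then incubated for at least six potential divisions (colonies >50 cells). Colonies were fixed and stained with 6% glutaraldehyde plus 0.5% crystal violet for 30 min, washed with water and air-dried.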

HCT-15 [7] = experiment: Cytotoxicity against human HCT15 cells at 10 uM after 48 hrs by SRB assay; assay type: functional; settings: HCT-15, 48 h, read-out: GI
SF-295 [8] = experiment: Cytotoxicity against human SF295 cells at 10 uM after 48 hrs by SRB assay; assay type: functional; settings: SF-295, 48 h, read-out: GI
A549 [9] = experiment: Cytotoxicity against human A549 cells at 10 uM after 48 hrs by SRB assay; assay type: functional; settings: A549, 48 h, read-out: GI
MCF7 [10] = experiment: Cytotoxicity against human MCF7 cells at 10 uM after 48 hrs by SRB assay; assay type: functional; settings: MCF7, 48 h, read-out: GI
HEp-2 [11] = experiment: Cytotoxicity against human Hep2 cells at 10 uM after 48 hrs by SRB assay; assay type: functional; settings: HEp-2, 48 h, read-out: GI
PC-3 [12] = experiment: Cytotoxicity against human PC3 cells at 10 uM after 48 hrs by SRB assay; assay type: functional; settings: PC-3, 48 h, read-out: GI
DU-145 [13] = experiment: Cytotoxicity against human DU145 cells at 10 uM after 48 hrs by SRB assay; assay type: functional; settings: DU-145, 48 h, read-out: GI
HL-60 [14] = experiment: Cytotoxicity against human HL60 cells at 10 uM after 48 hrs by SRB assay; assay type: functional; settings: HL-60, 48 h, read-out: GI
THP-1 [15] = experiment: Cytotoxicity against human THP1 cells at 10 uM after 48 hrs by SRB assay; assay type: functional; settings: THP-1, 48 h, read-out: GI
HCT-15 [16] = experiment: Cytotoxicity against human HCT15 cells at 30 uM after 48 hrs by SRB assay; assay type: functional; settings: HCT-15, 48 h, read-out: GI
SF-295 [17] = experiment: Cytotoxicity against human SF295 cells at 30 uM after 48 hrs by SRB assay; assay type: functional; settings: SF-295, 48 h, read-out: GI
A549 [18] = experiment: Cytotoxicity against human A549 cells at 30 uM after 48 hrs by SRB assay; assay type: functional; settings: A549, 48 h, read-out: GI
MCF7 [19] = experiment: Cytotoxicity against human MCF7 cells at 30 uM after 48 hrs by SRB assay; assay type: functional; settings: MCF7, 48 h, read-out: GI
HEp-2 [20] = experiment: Cytotoxicity against human Hep2 cells at 30 uM after 48 hrs by SRB assay; assay type: functional; settings: HEp-2, 48 h, read-out: GI
PC-3 [21] = experiment: Cytotoxicity against human PC3 cells at 30 uM after 48 hrs by SRB assay; assay type: functional; settings: PC-3, 48 h, read-out: GI
DU-145 [22] = experiment: Cytotoxicity against human DU145 cells at 30 uM after 48 hrs by SRB assay; assay type: functional; settings: DU-145, 48 h, read-out: GI
HL-60 [23] = experiment: Cytotoxicity against human HL60 cells at 30 uM after 48 hrs by SRB assay; assay type: functional; settings: HL-60, 48 h, read-out: GI
THP-1 [24] = experiment: Cytotoxicity against human THP1 cells at 30 uM after 48 hrs by SRB assay; assay type: functional; settings: THP-1, 48 h, read-out: GI
HCT-15 [25] = experiment: Cytotoxicity against human HCT15 cells at 50 uM after 48 hrs by SRB assay; assay type: functional; settings: HCT-15, 48 h, read-out: GI
SF-295 [26] = experiment: Cytotoxicity against human SF295 cells at 50 uM after 48 hrs by SRB assay; assay type: functional; settings: SF-295, 48 h, read-out: GI
A549 [27] = experiment: Cytotoxicity against human A549 cells at 50 uM after 48 hrs by SRB assay; assay type: functional; settings: A549, 48 h, read-out: GI
MCF7 [28] = experiment: Cytotoxicity against human MCF7 cells at 50 uM after 48 hrs by SRB assay; assay type: functional; settings: MCF7, 48 h, read-out: GI
HEp-2 [29] = experiment: Cytotoxicity against human Hep2 cells at 50 uM after 48 hrs by SRB assay; assay type: functional; settings: HEp-2, 48 h, read-out: GI
PC-3 [30] = experiment: Cytotoxicity against human PC3 cells at 50 uM after 48 hrs by SRB assay; assay type: functional; settings: PC-3, 48 h, read-out: GI
HL-60 [31] = experiment: Cytotoxicity against human HL60 cells at 50 uM after 48 hrs by SRB assay; assay type: functional; settings: HL-60, 48 h, read-out: GI
DU-145 [32] = experiment: Cytotoxicity against human DU145 cells at 50 uM after 48 hrs by SRB assay; assay type: functional; settings: DU-145, 48 h, read-out: GI
THP-1 [33] = experiment: Cytotoxicity against human THP1 cells at 50 uM after 48 hrs by SRB assay; assay type: functional; settings: THP-1, 48 h, read-out: GI
HCT-15 [34] = experiment: Cytotoxicity against human HCT15 cells after 48 hrs by SRB assay; assay type: functional, cell-based; settings: HCT-15, 48 h
A549 [35] = experiment: Cytotoxicity against human A549 cells after 48 hrs by SRB assay; assay type: functional, cell-based; settings: A549, 48 h
SF-295 [36] = experiment: Cytotoxicity against human SF295 cells after 48 hrs by SRB assay; assay type: functional, cell-based; settings: SF-295, 48 h
MCF7 [37] = experiment: Cytotoxicity against human MCF7 cells after 48 hrs by SRB assay; assay type: functional, cell-based; settings: MCF7, 48 h
HEp-2 [38] = experiment: Cytotoxicity against human Hep2 cells after 48 hrs by SRB assay; assay type: functional, cell-based; settings: HEp-2, 48 h
PC-3 [39] = experiment: Cytotoxicity against human PC3 cells after 48 hrs by SRB assay; assay type: functional, cell-based; settings: PC-3, 48 h
DU-145 [40] = experiment: Cytotoxicity against human DU145 cells after 48 hrs by SRB assay; assay type: functional, cell-based; settings: DU-145, 48 h
HL-60 [41] = experiment: Cytotoxicity against human HL60 cells after 48 hrs by SRB assay; assay type: functional, cell-based; settings: HL-60, 48 h
THP-1 [42] = experiment: Cytotoxicity against human THP1 cells after 48 hrs by SRB assay; assay type: functional, cell-based; settings: THP-1, 48 h

C=C(C)[C@@H]1CC[C@]2(C(=O)O)CC[C@]3(C)[C@H](CC[C@@H]4[C@@]5(C)CC[C@H](OCc6cn(-c7ccccc7C#N)nn6)C(C)(C)[C@@H]5CC[C@]43C)[C@@H]12
inhibition (THP-1 [1]): Active
inhibition (THP-1 [2]): Active
Activity (HL-60 [3]): Active
Activity (HL-60 [4]): Dose-dependent effect
MED (HL-60 [4]): 20 µM
Activity (CV-1): Non-toxic
Activity (HL-60 [5]): Dose-dependent effect
inhibition (THP-1 [6]): Dose-dependent effect
inhibition of growth at 10 µM (HCT-15 [7]): 40%
inhibition of growth at 10 µM (SF-295 [8]): 45%
inhibition of growth at 10 µM (A549 [9]): 60%
inhibition of growth at 10 µM (MCF7 [10]): 60%
inhibition of growth at 10 µM (HEp-2 [11]): 45%
inhibition of growth at 10 µM (PC-3 [12]): 34%
inhibition of growth at 10 µM (DU-145 [13]): 32%
inhibition of growth at 10 µM (HL-60 [14]): 65%
inhibition of growth at 10 µM (THP-1 [15]): 50%
inhibition of growth at 30 µM (HCT-15 [16]): 61%
inhibition of growth at 30 µM (SF-295 [17]): 66%
inhibition of growth at 30 µM (A549 [18]): 74%
inhibition of growth at 30 µM (MCF7 [19]): 81%
inhibition of growth at 30 µM (HEp-2 [20]): 59%
inhibition of growth at 30 µM (PC-3 [21]): 71%
inhibition of growth at 30 µM (DU-145 [22]): 65%
inhibition of growth at 30 µM (HL-60 [23]): 90%
inhibition of growth at 30 µM (THP-1 [24]): 89%
inhibition of growth at 50 µM (HCT-15 [25]): 89%
inhibition of growth at 50 µM (SF-295 [26]): 71%
inhibition of growth at 50 µM (A549 [27]): 79%
inhibition of growth at 50 µM (MCF7 [28]): 97%
inhibition of growth at 50 µM (HEp-2 [29]): 68%
inhibition of growth at 50 µM (PC-3 [30]): 86%
inhibition of growth at 50 µM (HL-60 [31]): 98%
inhibition of growth at 50 µM (DU-145 [32]): 84%
inhibition of growth at 50 µM (THP-1 [33]): 92%
IC50 (HCT-15 [34]): 20 µM
IC50 (A549 [35]): 5 µM
IC50 (SF-295 [36]): 15 µM
IC50 (MCF7 [37]): 4.8 µM
IC50 (HEp-2 [38]): 12 µM
IC50 (PC-3 [39]): 14 µM
IC50 (DU-145 [40]): 18 µM
IC50 (HL-60 [41]): 2500 nM
IC50 (THP-1 [42]): 4.5 µM
